Assay outcomes deposited in PubChem by several laboratories.
Tb hexokinase = T. brucei hexokinase 1 inhibition; recombinant TbHK1, G6PDH-coupled NADH A340; inhibition, % at 10 µM; 0.11% of 220,000 active; AID 1430;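 active = inhibition of 50% or more in the single-dose primary screen; inactive = inhibition below 50%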
Calpain2 inh = blocks pig calpain II enzyme activity; purified calpain II, fluorogenic peptide substrate, 30 min; AID 1236; 0.37% of 220,000 active; inhibition, % at 16 µM;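 active = inhibition above about 50%, limit read from the data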
NPY-Y1 PAM-ag = potentiates or activates human NPY-Y1 receptor; NPY-Y1 expressing cells, potentiator/agonist activation; P25929; activation, % at 3.6 µM; 0.37% of 220,000 active; AID 1304; in the data active = activation above about 33%, passing the limit was not always enough;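 note: cells stimulated with NPY at EC10 then isoproterenol at EC100; 0% = low agonist plus stimulus and 100% = saturating agonist plus stimulus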
Target sequence (P25929 whole entry, looked up): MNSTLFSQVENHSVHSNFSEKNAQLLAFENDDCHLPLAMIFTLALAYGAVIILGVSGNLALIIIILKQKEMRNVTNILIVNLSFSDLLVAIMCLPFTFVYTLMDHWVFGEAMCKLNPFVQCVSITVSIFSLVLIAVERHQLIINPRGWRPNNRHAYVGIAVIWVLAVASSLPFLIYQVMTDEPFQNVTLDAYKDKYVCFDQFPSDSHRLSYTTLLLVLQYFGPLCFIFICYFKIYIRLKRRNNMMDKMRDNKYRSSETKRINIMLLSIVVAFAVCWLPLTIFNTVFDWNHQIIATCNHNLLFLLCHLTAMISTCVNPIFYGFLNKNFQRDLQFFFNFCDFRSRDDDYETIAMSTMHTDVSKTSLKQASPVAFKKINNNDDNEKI
NPY-Y1 antag = antagonists of human neuropeptide Y receptor Y1; P25929; HEK293-CNG Y1 cells, membrane potential fluorescence; NPY at EC95, then isoproterenol; inhibition, % at 3.6 µM; 1% of 200,000 active;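 active = inhibition above the campaign mean inhibition of all tested compounds plus 3 SD, cut at about 20% in these data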;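 note: 0% = DMSO wells given NPY plus isoproterenol and 100% = isoproterenol alone without NPY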
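Material: Y1- and CNG-channel-expressing HEK293 cells / Probe or stimulus: NPY 25 nM then isoproterenol 1 µM plus Ro 20-1724 25 µM / Doses: 3.6 µM single dose, DMSO 0.4% / Schedule: compound incubation 1 h at room temperature, readout 45 min post-stimulation / Signal: membrane potential fluorescence / Benchmarks: isoproterenol-only wells as full block versus NPY-plus-isoproterenol wells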
NPY Y2 blocker = NPY-Y2 (human) receptor antagonism. P49146. NPY-Y2 expressing cells, antagonist mode. inhibition, % at 2.7 µM. 0.99% of 140,000 active;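 note: 0% = vehicle with agonist challenge and 100% = reference antagonist with challenge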
Target sequence (P49146 whole entry, looked up): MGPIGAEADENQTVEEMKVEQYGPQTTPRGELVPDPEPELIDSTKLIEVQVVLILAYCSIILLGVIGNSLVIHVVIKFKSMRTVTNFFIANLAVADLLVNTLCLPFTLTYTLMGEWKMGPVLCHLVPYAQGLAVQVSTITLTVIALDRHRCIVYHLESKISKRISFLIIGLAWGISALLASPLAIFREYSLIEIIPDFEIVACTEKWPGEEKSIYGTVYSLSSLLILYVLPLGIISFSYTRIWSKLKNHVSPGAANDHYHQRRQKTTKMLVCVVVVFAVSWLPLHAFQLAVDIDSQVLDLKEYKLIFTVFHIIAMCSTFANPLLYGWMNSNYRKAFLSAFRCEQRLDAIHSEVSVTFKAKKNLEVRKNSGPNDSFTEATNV
NPY2 pot ag = potentiators or agonists of human neuropeptide Y receptor Y2; P49146; cells expressing NPY-Y2, potentiator/agonist read-out; activation, % at 3.6 µM; 0.45% of 220,000 active; in the data active = activation above about 27%;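 note: cells stimulated with NPY near EC25 plus isoproterenol at EC100; 0% = vehicle plus submaximal agonist and 100% = vehicle plus saturating agonist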
NPY-Y1 ant conf = human NPY-Y1 antagonism, confirmation | shares compounds with NPY-Y1 antag | HEK293-CNG NPY-Y1, membrane potential fluorescence, cAMP; NPY challenge against isoproterenol-raised cAMP | inhibition, % at 3.6 µM | 21% of 1,200 active | AID 1254; in the data active = inhibition above about 20%;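 note: 0% = vehicle with agonist plus stimulus and 100% = stimulus alone without agonist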
NPY2 antag ctr = human NPY-Y2 antagonism in NPY-Y1 counter-screen; shares compounds with NPY-Y1 antag; HEK293 NPY-Y2 CNG membrane potential fluorescence; cells given NPY, then isoproterenol; inhibition, % at 3.6 µM; 28% of 1,200 active;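 note: 0% = DMSO with agonist challenge and 100% = reference antagonist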
Numbers without * were called inactive; i = inactive; . = no result given. Shown are actives, neighbours in structure and some others; about 2.3% of the full set was active somewhere. Cut-off read from the data, not from the text of the source, unless noted: active = inhibition above about 17%; inactive = the rest.

SMILES | Tb hexokinase | Calpain2 inh | NPY-Y1 PAM-ag | NPY-Y1 antag | NPY Y2 blocker | NPY2 pot ag | NPY-Y1 ant conf | NPY2 antag ctr
Cc1nn(CC(=O)Nc2nnc(C(C)C)s2)c(=O)c2ccccc12 | -1.5 | -14.1 | -31.7 | 13.1 | . | -26.5 | . | .
O=C1N(c2ccccc2)C[C@@H]2C[C@@H](c3cc4ccccc4o3)N3CCC[C@@]123 | 1.0 | -29.3 | -8.4 | 27.4* | . | -4.8 | 17.8 | 11.9
Cn1nc(OCC(=O)O)cc1C(F)(F)F | -11.0 | 27.7 | -11.5 | . | . | -4.5 | . | .
CCOC(=O)N1CCN(C(=O)CSCC(=O)Nc2nc(-c3ccc(OC)cc3)cs2)CC1 | -3.0 | -25.4 | -8.9 | 5.5 | -0.5 | -1.4 | . | .
O=C(Cn1c(C(=O)N2CCN(C3CCCCC3)CC2)cc2sccc21)c1ccccc1 | 9.0 | -3.2 | -34.7 | 22.5* | 14.6 | -35.6 | 10.0 | 8.2
CCN(CC(=O)Nc1ccc(C(=O)Nc2ccc(OC)cc2)cc1)Cc1nc2ccccc2c(=O)[nH]1 | -8.3 | -11.0 | 4.6 | . | . | -1.0 | . | .
CN(C)C(=O)CSc1nnc(-c2ccc(F)cc2)c2ccccc12 | -14.7 | -10.4 | 9.5 | . | . | -20.7 | . | .
Clc1ccc(COc2cccc(CNCc3ccncc3)c2)cc1 | 9.4 | 26.6 | -25.1 | 8.3 | . | 3.3 | . | .
O=C(COC(=O)CCSc1ccc(Cl)cc1)NCc1ccccc1 | 41.8 | 29.2 | -25.6 | 21.8* | 14.6 | -11.6 | 8.1 | 9.5
c1ccc(CN(Cc2cccs2)C(c2cccs2)c2nnnn2C2CCCC2)cc1 (configuration not stated) | 14.0 | 19.5 | -14.6 | 20.6* | 15.7 | -17.6 | 17.4 | 5.7
Cc1ccc(NC(=O)COC(=O)c2ccccc2-c2nc3ccccc3s2)c(C)c1 | 1.3 | -8.9 | 4.6 | 4.4 | 6.0 | -8.2 | . | .
C=CCn1c(CNC(=O)c2ccccc2F)nnc1SCc1nc2ccccc2c(=O)[nH]1 | 3.1 | -16.5 | 19.9 | -2.4 | . | 0.0 | . | .
COc1ccc(NC(=O)COC(=O)C23CC4CC(CC(Cl)(C4)C2)C3)c(OC)c1 | -1.1 | 20.9 | -13.4 | -1.2 | . | -3.9 | . | .
CCN(CC)CCn1c(=N)n(CC(O)COc2cccc(C)c2)c2ccccc21 (configuration not stated) | 4.4 | 9.3 | -47.7 | 55.5* | . | -28.3 | 43.6* | 41.5*
CCN(CC)c1ccc(N=Nc2nn(C)c(C)c2[N+](=O)[O-])cc1 | 26.8 | 4.8 | 4.8 | -3.2 | -2.4 | 13.8 | . | .
CCN(CC)S(=O)(=O)c1cccc(-c2n[nH]c(=S)n2/N=C/c2ccc(OC)cc2)c1 | 0.9 | -0.2 | -7.6 | 8.0 | 5.7 | 8.2 | . | .
CC(C)=C(NC(=O)c1ccccc1)C(=O)N1CCOCC1 | 3.5 | 4.7 | 12.6 | 22.4* | 2.2 | 13.5 | -2.3 | -0.3
Oc1cc2ccccc2cc1-c1n[nH]c(=S)o1 | -0.2 | -271.0 | -25.6 | 40.2* | 14.9 | -28.6 | 18.9 | 14.4
Cc1ccc(C(c2nnnn2CCc2ccccc2)N2CCSCC2)cc1 (configuration not stated) | 5.7 | 0.9 | 2.7 | 20.5* | 10.4 | 2.4 | 10.2 | 4.2
CN(C)CCSc1nc(-c2ccccc2)nc2c1CCC2 | 6.9 | 4.0 | -94.4 | 24.1* | 16.0 | -41.9 | 11.5 | 19.7*
CCN(CC)c1ccc(C=NCCc2ccc(S(N)(=O)=O)cc2)cc1 | -23.2 | -7.3 | 5.7 | -3.6 | . | 2.9 | . | .
Cc1ccc(NC(=S)NCC(C)C)cc1 | 27.8 | 21.4 | -1.6 | -0.9 | 1.6 | 1.0 | . | .
CCc1n[nH]c(=S)n1/N=C/c1c(C)nn(-c2ccccc2)c1Cl | 2.1 | -7.0 | -13.3 | 45.3* | . | -12.7 | 31.9* | 53.4*
FC(F)(F)c1cc(-c2ccco2)nc(-n2nc(C(F)(F)F)cc2C2CC2)n1 | -14.8 | -14.6 | -30.6 | 21.0* | 16.6 | -5.1 | 14.4 | 10.1
Fc1ccc2nc(C3CCCCN3Cc3nc(CC4CC4)no3)[nH]c2c1 (configuration not stated) | 9.7 | -0.1 | -14.6 | 39.3* | . | -5.7 | 9.3 | 10.7
SMILES | Tb hexokinase | Calpain2 inh | NPY-Y1 PAM-ag | NPY-Y1 antag | NPY Y2 blocker | NPY2 pot ag | NPY-Y1 ant conf | NPY2 antag ctr
C=CCN(C(=O)CSc1nc2ccsc2c(=O)n1Cc1ccccn1)c1ccccc1 | -0.7 | 2.8 | 6.8 | 1.6 | . | 2.6 | . | .
CCCCCCCn1c2c(c(=N)c3ccccc31)CCC2 | -3.9 | 5.5 | -89.8 | 65.9* | . | -36.6 | 59.5* | 62.2*
COC(=O)c1ccccc1NC(=O)c1cc(OC)cc(OC)c1 | 3.5 | -19.3 | -27.9 | 21.1* | 3.8 | -7.4 | 9.2 | 11.7
CCCCOc1c(Cl)cc(CNC(C)(C)CO)cc1OCC | 3.6 | -8.8 | -34.8 | 23.5* | 7.3 | -14.3 | 7.0 | 6.4
CCN(CC)c1ccc2c(c1)OC(N)=C(C#N)C2c1cccnc1 (configuration not stated) | 2.1 | -37.8 | -10.8 | 27.4* | 5.5 | -11.9 | 5.5 | 15.1
C/C(=N\Nc1nc(C)c(C)s1)c1ccc([N+](=O)[O-])cc1 | -0.1 | -28.5 | 25.8 | 37.7* | . | 20.3 | 41.9* | 53.6*
COc1ccc(C)cc1NC(=O)c1ccc([N+](=O)[O-])cc1[N+](=O)[O-] | 2.9 | -28.0 | 20.0 | 2.6 | . | 0.5 | . | .
Nc1sc2c([n+]1CCCS(=O)(=O)[O-])CCCC2 | -3.8 | -5.9 | -0.9 | 1.3 | . | 7.3 | . | .
N=c1n(Cc2ccc(Cl)cc2)c2ccccc2n1CC(O)COc1ccccc1 (configuration not stated) | 21.5 | 35.3 | -9.5 | 41.3* | . | -26.3 | 25.6* | 22.2*
Cc1ccc(-n2ncc(C(=O)N3CCc4ccccc4C3)c2NC(=O)c2ccco2)cc1C | -3.5 | -9.0 | -40.7 | 21.7* | 10.3 | -7.8 | 2.2 | 8.5
COc1ccc(-c2ccc(C(=O)O)c(=O)[nH]2)cc1 | -33.6 | i | -7.9 | -3.2 | . | 6.4 | . | .
Cc1noc(C)c1CSc1nc2[nH]ncc2c(=O)n1-c1ccccc1 | -0.6 | 12.5 | -1.8 | 21.1* | 6.5 | -17.8 | 8.0 | 14.6
Cc1cccc(C)c1NC(=O)c1c(C)nn(-c2ccccc2)c1Cl | -0.6 | -24.7 | -0.8 | 32.4* | 2.3 | 11.4 | 4.7 | 2.2
CCn1ncc(Br)c1C(=O)Nc1cc([N+](=O)[O-])ccc1C | -1.0 | 16.2 | 0.2 | 6.8 | 1.8 | 4.8 | . | .
O=[N+]([O-])c1ccc(Nc2ccccc2)nc1 | 21.6 | 9.8 | 1.2 | -1.1 | -0.3 | 12.5 | . | .
NNC(=O)c1cccc(S(=O)(=O)Nc2cccc(C(F)(F)F)c2)c1 | -5.1 | -8.0 | 19.6 | . | . | 2.0 | . | .
Cc1ccc(CSc2nc3ccccc3c(=O)n2Cc2ccco2)cc1 | 11.6 | 4.6 | -35.6 | 27.8* | 11.0 | -6.0 | 6.5 | 14.3
